Assay results from different studies.
Protocols differ between the studies behind these lines.
Cell line: NCI-H226
Read-out: cell growth or viability

SMILES | assay | setting | endpoint | result
COc1cccc(Oc2ccccc2NC(=O)CNC(=O)c2cccc3ccccc23)c1 | SRB | 48 h | GI50 | 2.51 µM
Cc1cc(C)n(C(=S)[S][Au][PH](CCCCCC[PH]([Au][S]C(=S)n2nc(C)cc2C)(c2ccccc2)c2ccccc2)(c2ccccc2)c2ccccc2)n1 | SRB | – | GI50 | 2.52 µM
COc1ccc(C(=O)/C=C/c2cccc(Br)c2)cc1S(N)(=O)=O | SRB | 48 h | GI50 | 2.8 µM
CCc1n(Cc2ccc3ccccc3n2)cc[n+]1Cc1ccc2ccccc2n1 | SRB | – | TGI | 30.8 µM
COC(=O)/C=C/C=C/c1ccc2c(c1)OCO2 | SRB | – | IC50 | 99.1 µM
CCCCc1n(Cc2ccc3ccccc3n2)cc[n+]1Cc1ccc2ccccc2n1 | SRB | – | TGI | 13.6 µM
COc1cc([C@@H]2c3cc4c(cc3[C@@H](O[C@@H]3O[C@@H]5CO[C@@H](C)O[C@H]5[C@H](O)[C@H]3O)[C@H]3COC(=O)[C@H]23)OCO4)cc(OC)c1O | MTT | 72 h | IC50 | 0.39 µM
CCCc1n(Cc2ccc3ccccc3n2)cc[n+]1Cc1ccc2ccccc2c1 | SRB | – | TGI | 7.6 µM
O=C(/C=C/C=C/c1ccc2c(c1)OCO2)N1CCCCC1 | SRB | – | IC50 | 83.7 µM
COc1ccc(C(=O)/C=C/c2ccccc2Br)cc1S(N)(=O)=O | SRB | 10 µM | inhibition | 79%
O=C1NC(=NCc2cccs2)S/C1=C\c1ccc2ncccc2c1 | – | – | IC50 | > 10 µM
COc1ccc(C(=O)/C=C/c2cc3c(cc2Br)OCO3)cc1S(N)(=O)=O | SRB | 10 µM | inhibition | 87%
CC(=O)O[C@H]1C(=O)[C@@]2(C)[C@H]([C@H](OC(=O)c3ccccc3)[C@]3(O)C[C@H](OC(=O)[C@H](O)[C@@H](NC(=O)c4ccccc4)c4ccccc4)C(C)=C1C3(C)C)[C@]1(OC(C)=O)CO[C@@H]1C[C@@H]2O | SRB | – | IC50 | 0.0043 µM
COc1ccccc1/C=C/C(=O)c1ccc(OC)c(S(N)(=O)=O)c1 | SRB | 48 h | GI50 | 4 µM
COc1cc(-c2ccc(-c3ccc(C(=N)N)nc3)s2)cc(OC)c1OC | SRB | – | GI50 | 10.8 µM
COc1ccc(C(=O)/C=C/c2ccc3ccccc3c2)cc1S(N)(=O)=O | SRB | 48 h | GI50 | 2.3 µM
Cc1n(Cc2ccc3ccccc3n2)cc[n+]1Cc1ccc2ccccc2c1 | SRB | – | TGI | 10.9 µM
